In the RNAGym collection of RNA variant scans (doi:10.1002/anie.201605470):

B1: Osa-1-4 twister ribozyme (parent)
chain: CCGCCUAACACUGCCAAUGCCGGUCCCAAGCCCGGAUAAAAGUGGAGGGGGCGG

Variants of: B1
Assay: self-cleavage, relative activity (ratio to wild type); higher = more cleavage; co-transcriptional
Method in brief: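 The 48 positions downstream of the cleavage site in a DNA template for a 54-nucleotide Oryza sativa twister ribozyme carried 97 % wild-type base and 1 % of each other base. After in vitro transcription (2 h, 37 °C) with co-transcriptional self-cleavage, the RNA was reverse-transcribed with a template-switching oligonucleotide, PCR-amplified and deep-sequenced. Relative activity is the fraction cleaved, judged by reads with or without upstream sequence and normalised to wild type.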
In the case of CCGCCUAACACCGCCAAUGCCGGUCCCAAGCCCGGAUAAAAGUAGAGGGGGCGG [G44A U12C], the self-cleavage is reported as 0.68.
In the case of CCGCCUAACACGGCCAAUGCCGGUCCCAAGCCCGGAUAAAAGUAGAGGGGGCGG [G44A U12G], the self-cleavage is reported as 0.28.
For CCGCCUAACACUGCCAAAGCCGGUCCCAAGCCCGGAUAAAAGUAGAGGGGGCGG [G44A U18A], the self-cleavage was 0.84.
In the case of CCGCCUAACACUGCCAACGCCGGUCCCAAGCCCGGAUAAAAGUAGAGGGGGCGG [G44A U18C], the self-cleavage is reported as 0.83.
Variant CCGCCUAACACUGCCAAGGCCGGUCCCAAGCCCGGAUAAAAGUAGAGGGGGCGG [G44A U18G] has a self-cleavage of 0.63.
Variant CCGCCUAACACUGCCAAUGCCGGACCCAAGCCCGGAUAAAAGUAGAGGGGGCGG [G44A U24A] has a self-cleavage of 0.06.
With CCGCCUAACACUGCCAAUGCCGGCCCCAAGCCCGGAUAAAAGUAGAGGGGGCGG [G44A U24C] the self-cleavage was 0.08.
CCGCCUAACACUGCCAAUGCCGGGCCCAAGCCCGGAUAAAAGUAGAGGGGGCGG [G44A U24G] showed a self-cleavage of 0.03.
Work on CCGCCUAACACUGCCAAUGCCGGUCCCAAGCCCGGAAAAAAGUAGAGGGGGCGG [G44A U37A] yielded a self-cleavage of 0.7.
CCGCCUAACACUGCCAAUGCCGGUCCCAAGCCCGGACAAAAGUAGAGGGGGCGG [G44A U37C] gave a self-cleavage of 1.01.
Variant CCGCCUAACACUGCCAAUGCCGGUCCCAAGCCCGGAGAAAAGUAGAGGGGGCGG [G44A U37G] has a self-cleavage of 1.
Work on CCGCCUAACACUGCCAAUGCCGGUCCCAAGCCCGGAUAAAAGAAGAGGGGGCGG [G44A U43A] yielded a self-cleavage of 0.88.
Work on CCGCCUAACACUGCCAAUGCCGGUCCCAAGCCCGGAUAAAAGCAGAGGGGGCGG [G44A U43C] yielded a self-cleavage of 0.1.
With CCGCCUAACACUGCCAAUGCCGGUCCCAAGCCCGGAUAAAAGGAGAGGGGGCGG [G44A U43G] the self-cleavage was 0.67.
In the case of CCGCCUAACACUGCCAAUGCCGGUCCCAAGCCCGGAUAAAAGUCGAGGGGGCGG [G44C], the self-cleavage is reported as 0.98.
Variant CCGCCUAACACUGCCAAUGCCGGUCCCAAGCCCGGAUAAAAGUCAAGGGGGCGG [G44C G45A] has a self-cleavage of 0.14.
For CCGCCUAACACUGCCAAUGCCGGUCCCAAGCCCGGAUAAAAGUCCAGGGGGCGG [G44C G45C], the self-cleavage was 0.08.
Work on CCGCCUAACACUGCCAAUGCCGGUCCCAAGCCCGGAUAAAAGUCUAGGGGGCGG [G44C G45U] yielded a self-cleavage of 0.07.
For CCGCCUAACACUGCCAAUGCCGGUCCCAAGCCCGGAUAAAAGUCGAAGGGGCGG [G44C G47A], the self-cleavage was 0.19.
For CCGCCUAACACUGCCAAUGCCGGUCCCAAGCCCGGAUAAAAGUCGACGGGGCGG [G44C G47C], the self-cleavage was 0.11.
For CCGCCUAACACUGCCAAUGCCGGUCCCAAGCCCGGAUAAAAGUCGAUGGGGCGG [G44C G47U], the self-cleavage was 0.16.
Work on CCGCCUAACACUGCCAAUGCCGGUCCCAAGCCCGGAUAAAAGUCGAGAGGGCGG [G44C G48A] yielded a self-cleavage of 0.08.
For CCGCCUAACACUGCCAAUGCCGGUCCCAAGCCCGGAUAAAAGUCGAGCGGGCGG [G44C G48C], the self-cleavage was 0.08.
Variant CCGCCUAACACUGCCAAUGCCGGUCCCAAGCCCGGAUAAAAGUCGAGUGGGCGG [G44C G48U] has a self-cleavage of 0.07.
In the case of CCGCCUAACACUGCCAAUGCCGGUCCCAAGCCCGGAUAAAAGUCGAGGAGGCGG [G44C G49A], the self-cleavage is reported as 0.11.
CCGCCUAACACUGCCAAUGCCGGUCCCAAGCCCGGAUAAAAGUCGAGGCGGCGG [G44C G49C] gave a self-cleavage of 0.07.
In the case of CCGCCUAACACUGCCAAUGCCGGUCCCAAGCCCGGAUAAAAGUCGAGGUGGCGG [G44C G49U], the self-cleavage is reported as 0.1.
Variant CCGCCUAACACUGCCAAUGCCGGUCCCAAGCCCGGAUAAAAGUCGAGGGAGCGG [G44C G50A] has a self-cleavage of 0.5.
CCGCCUAACACUGCCAAUGCCGGUCCCAAGCCCGGAUAAAAGUCGAGGGCGCGG [G44C G50C] showed a self-cleavage of 0.81.
For CCGCCUAACACUGCCAAUGCCGGUCCCAAGCCCGGAUAAAAGUCGAGGGUGCGG [G44C G50U], the self-cleavage was 1.
Variant CCGCCUAACACUGCCAAUGCCGGUCCCAAGCCCGGAUAAAAGUCGAGGGGACGG [G44C G51A] has a self-cleavage of 0.67.
Work on CCGCCUAACACUGCCAAUGCCGGUCCCAAGCCCGGAUAAAAGUCGAGGGGCCGG [G44C G51C] yielded a self-cleavage of 0.07.
CCGCCUAACACUGCCAAUGCCGGUCCCAAGCCCGGAUAAAAGUCGAGGGGUCGG [G44C G51U] gave a self-cleavage of 0.16.
With CCGCCUAACACUGCCAAUGCCGGUCCCAAGCCCGGAUAAAAGUCGAGGGGGCAG [G44C G53A] the self-cleavage was 0.81.
CCGCCUAACACUGCCAAUGCCGGUCCCAAGCCCGGAUAAAAGUCGAGGGGGCCG [G44C G53C] gave a self-cleavage of 0.09.
CCGCCUAACACUGCCAAUGCCGGUCCCAAGCCCGGAUAAAAGUCGAGGGGGCUG [G44C G53U] gave a self-cleavage of 0.38.
With CCGCCUAACACUGCCAAUGCCGGUCCCAAGCCCGGAUAAAAGUCGAGGGGGCGA [G44C G54A] the self-cleavage was 0.89.
CCGCCUAACACUGCCAAUGCCGGUCCCAAGCCCGGAUAAAAGUCGAGGGGGCGC [G44C G54C] showed a self-cleavage of 0.92.
In the case of CCGCCUAACACUGCCAAUGCCGGUCCCAAGCCCGGAUAAAAGUCGAGGGGGCGU [G44C G54U], the self-cleavage is reported as 0.92.
In the case of CCGCCUAACACAGCCAAUGCCGGUCCCAAGCCCGGAUAAAAGUCGAGGGGGCGG [G44C U12A], the self-cleavage is reported as 0.4.
CCGCCUAACACCGCCAAUGCCGGUCCCAAGCCCGGAUAAAAGUCGAGGGGGCGG [G44C U12C] gave a self-cleavage of 0.31.
In the case of CCGCCUAACACGGCCAAUGCCGGUCCCAAGCCCGGAUAAAAGUCGAGGGGGCGG [G44C U12G], the self-cleavage is reported as 0.08.
Work on CCGCCUAACACUGCCAAAGCCGGUCCCAAGCCCGGAUAAAAGUCGAGGGGGCGG [G44C U18A] yielded a self-cleavage of 0.88.
Work on CCGCCUAACACUGCCAACGCCGGUCCCAAGCCCGGAUAAAAGUCGAGGGGGCGG [G44C U18C] yielded a self-cleavage of 0.83.
CCGCCUAACACUGCCAAGGCCGGUCCCAAGCCCGGAUAAAAGUCGAGGGGGCGG [G44C U18G] gave a self-cleavage of 0.64.
With CCGCCUAACACUGCCAAUGCCGGACCCAAGCCCGGAUAAAAGUCGAGGGGGCGG [G44C U24A] the self-cleavage was 0.2.
In the case of CCGCCUAACACUGCCAAUGCCGGCCCCAAGCCCGGAUAAAAGUCGAGGGGGCGG [G44C U24C], the self-cleavage is reported as 0.2.
CCGCCUAACACUGCCAAUGCCGGGCCCAAGCCCGGAUAAAAGUCGAGGGGGCGG [G44C U24G] gave a self-cleavage of 0.01.
